From ChEMBL document CHEMBL1146277, “The discovery of 6-[2-(5-chloro-2-{[(2,4-difluorophenyl)methyl]oxy}phenyl)-1-cyclopenten-1-yl]-2-pyridinecarboxylic acid, GW848687X, a potent and selective prostaglandin EP1 receptor antagonist for the treatment of inflammatory pain” (Bioorg Med Chem Lett, 2007) come the findings set out here.

Series [1] deals with T1, Prostaglandin E2 receptor EP1 subtype (Homo sapiens, UniProt P34995).
T1 sequence (P34995 whole entry): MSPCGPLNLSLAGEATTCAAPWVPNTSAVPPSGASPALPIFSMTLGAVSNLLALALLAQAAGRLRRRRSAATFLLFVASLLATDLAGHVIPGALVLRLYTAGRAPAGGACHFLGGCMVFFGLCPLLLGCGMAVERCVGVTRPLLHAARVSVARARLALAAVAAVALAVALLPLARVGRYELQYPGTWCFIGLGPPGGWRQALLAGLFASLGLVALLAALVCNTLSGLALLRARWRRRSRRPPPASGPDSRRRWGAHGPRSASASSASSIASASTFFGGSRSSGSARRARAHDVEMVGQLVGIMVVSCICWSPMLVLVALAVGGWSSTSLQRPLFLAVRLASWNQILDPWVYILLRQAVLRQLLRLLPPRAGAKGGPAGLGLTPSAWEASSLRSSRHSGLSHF
The series can be described thus: Inhibition of human EP1 receptor.

Series [2] deals with T2, Prostaglandin E2 receptor EP3 subtype (Homo sapiens, UniProt P43115).
T2 sequence (P43115 whole entry): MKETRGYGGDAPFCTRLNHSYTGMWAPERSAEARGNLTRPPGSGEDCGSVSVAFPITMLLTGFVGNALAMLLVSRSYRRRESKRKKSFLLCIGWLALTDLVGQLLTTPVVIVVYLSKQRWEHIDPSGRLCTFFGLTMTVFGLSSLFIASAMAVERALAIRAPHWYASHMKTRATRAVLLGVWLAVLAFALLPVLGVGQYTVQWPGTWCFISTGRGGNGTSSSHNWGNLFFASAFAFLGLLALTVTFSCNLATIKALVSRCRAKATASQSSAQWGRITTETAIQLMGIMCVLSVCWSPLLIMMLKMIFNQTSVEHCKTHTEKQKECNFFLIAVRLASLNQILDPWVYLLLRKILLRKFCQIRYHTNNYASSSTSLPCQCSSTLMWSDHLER
As to the kind of experiment: Inhibition of human EP3 receptor.

Series [3] is described as follows: Lipophilicity, log D of the compound. It counts as physicochemical. Particulars: octanol/water.
Series [4] in a line: Intrinsic clearance in rat liver microsomes. It counts as ADME, Microsome. A digest of the protocol:
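Rate of metabolism measured as intrinsic clearance (ml/min/g) in a rat microsomal assay.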

For series [5], the system named is Rattus norvegicus. As to the kind of experiment: Reversal of hypersensitivity in FCA rat model of acute inflammatory pain at 5 mg/kg, po. It counts as functional. The method, boiled down:
(§1)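 Freund's complete adjuvant injected into one hind paw; 24 h later, with hypersensitivity established, rats received a single oral dose of test compound in 1% methylcellulose. Hypersensitivity was read by weight bearing as percent inhibition (reversal) for each dose. Tested either as a single 5 mg/kg po dose or as a 3-point dose response, with ED₅₀ calculated as the dose giving 50% reversal.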

Another series concerns the target Cytochrome P450 2C9 (Homo sapiens, UniProt P11712). As to the kind of experiment: Inhibition of human CYP2C9. It counts as ADME. A digest of the protocol:
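Inhibition measured in a human recombinant CYP2C9 isozyme assay; IC₅₀ reported in µM.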

The nature of series [6]: Volume of distribution in rat at 1 mg/kg, iv. It counts as ADME, organism-based. The arrangement: dose 1 mg/kg, route intravenous. As to conditions: in vivo, read-out: Vdss.
Series [7] is described as follows: Half life in rat at 1 mg/kg, iv. As to conditions: in vivo. Set-up: dose 1 mg/kg, route intravenous. It counts as ADME, organism-based.
Series [8] in a line: Blood clearance in rat at 1 mg/kg, iv. It counts as ADME, organism-based. Set-up: dose 1 mg/kg, route intravenous. Particulars: whole blood.
In series [9] the test system is Rattus norvegicus. The series can be described thus: Reversal of hypersensitivity in po dosed FCA rat model of acute inflammatory pain. It counts as functional. The method, boiled down: as §1
The nature of series [10]: Half life in rat. It counts as ADME, organism-based. Particulars: in vivo.
Series [11] in a line: Blood clearance in rat. Particulars: whole blood. It counts as ADME, organism-based.
Series [12] in a line: Half life in dog. It counts as ADME, organism-based, Canis lupus familiaris. As to conditions: in vivo.
A short description of series [13]: Oral bioavailability in dog. It counts as ADME, organism-based, Canis lupus familiaris. As to conditions: in vivo.
The test system of series [14] is Rattus norvegicus. The series can be described thus: Reversal of antihyperalgesic effect in chronic rat model of joint pain at 30 mg/kg bid for 5 days.
A short description of series [15]: Oral bioavailability in rat. It counts as ADME, organism-based. As to conditions: in vivo.
The target of series [16] is T1, Prostaglandin E2 receptor EP1 subtype. As to the kind of experiment: Antagonist activity at human EP1 receptor. Particulars: read-out: pA2 (converted). It counts as functional.

Calls of active or inactive are those of the source. No cut-off for these calls is given here.

Sequence of Cytochrome P450 2C9 (P11712 whole entry): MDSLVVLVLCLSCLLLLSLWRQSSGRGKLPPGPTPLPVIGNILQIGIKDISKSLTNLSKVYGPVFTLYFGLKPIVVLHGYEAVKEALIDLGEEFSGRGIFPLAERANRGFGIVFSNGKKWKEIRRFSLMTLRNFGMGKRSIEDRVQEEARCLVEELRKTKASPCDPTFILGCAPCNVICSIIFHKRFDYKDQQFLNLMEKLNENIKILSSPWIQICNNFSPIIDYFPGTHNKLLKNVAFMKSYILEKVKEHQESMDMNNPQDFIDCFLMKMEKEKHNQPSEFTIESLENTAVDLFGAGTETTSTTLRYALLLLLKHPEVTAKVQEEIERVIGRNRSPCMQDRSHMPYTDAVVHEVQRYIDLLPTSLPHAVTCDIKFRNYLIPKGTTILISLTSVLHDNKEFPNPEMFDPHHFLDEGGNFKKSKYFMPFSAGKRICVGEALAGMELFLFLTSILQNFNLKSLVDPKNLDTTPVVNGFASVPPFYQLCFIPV

For `CSc1ccc(OCc2ccc(F)cc2)c(C2=C(c3cccc(C(=O)O)c3)CCC2)c1`, the results for the IC50 in series [1] and in series [2] were 31.6 nM and over 3160 nM, respectively.

`O=C(O)c1cncc(C2=C(c3cc(Cl)ccc3OCc3ccc(F)cc3F)CCC2)n1` registered a pH-dependent lipophilicity (logD) in series [3] of 1.6. The same compound registered an intrinsic metabolic clearance (CLint scaled) in series [4] of 2.6 mL/min/g. For the same compound, the Activity with Rattus norvegicus [5] is on record as 52%. For the same compound, the figures for the IC50 (in series [1]; against Cytochrome P450 2C9) were 2 nM and 12000 nM, respectively.

In the case of `O=C(O)c1cccc(C2=C(c3cc(Br)ccc3OCc3ccc(Cl)cc3F)CCC2)c1`, the IC50 is 2.51 nM in [1] and over 3160 nM in series [2].

For `COc1ccc(COc2ccccc2C2=C(c3cccc(C(=O)O)c3)CCC2)cc1`, the half-inhibitory concentration (IC50) was 100 nM in [1] and over 3160 nM in series [2].

Compound `O=C(O)c1cc(C2=C(c3cc(Cl)ccc3OCc3ccccc3)CCC2)ncn1` showed a logD in series [3] of 1.2. This compound also gave a half-inhibitory concentration (IC50) in series [1] of 200 nM.

As to `CSc1ccc(OCc2ccc(F)cc2F)c(C2=C(c3cccc(C(=O)O)c3)CCC2)c1`, the half-maximal inhibitory concentration (IC50) is 15.8 nM in series [1] and over 3160 nM in series [2].

With `N#Cc1ccc(OCc2ccc(Cl)cc2)c(C2=C(c3cccc(C(=O)O)c3)CCC2)c1`, the figures for the concentration for half-maximal inhibition (IC50) in [1] and in series [2] were 200 nM and over 3160 nM, respectively.

With `O=C(O)c1cccc(C2=C(c3cc(Cl)ccc3OCc3ccccc3)CCC2)c1`, the values for the IC50 in series [1] and in series [2] were 5.01 nM and over 3160 nM, respectively.

Consider `N#Cc1ccc(OCc2ccc(F)cc2)c(C2=C(c3cccc(C(=O)O)c3)CCC2)c1`, for which the IC50 in series [1] was 398 nM; in [2] it was over 3160 nM.

`O=C(O)c1cccc(C2=C(c3cc(Br)ccc3OCc3ccc(F)cc3)CCC2)c1`: in series [6], the Vd came out at 0.7 L/kg. Also, the figures for the half-maximal inhibitory concentration (IC50) in series [1] and in series [2] were 20 nM and over 3160 nM, respectively. This compound also gave a half-life in series [7] of 0.2 h. This compound also showed a clearance in series [8] of 46 mL/min/kg.

As for `O=C(O)c1cc(C2=C(c3cc(C(F)(F)F)ccc3OCc3ccccc3)CCC2)ccn1`, the concentration for half-maximal inhibition (IC50) in series [1] was 39.8 nM.

In turn, `O=C(O)c1cncc(C2=C(c3cc(C(F)(F)F)ccc3OCc3ccccc3)CCC2)c1` displayed a logD in [3] of 2.7. Also, the CLint scaled in series [4] was found to be 2.2 mL/min/g. Besides, the IC50 in [1] is 10 nM; against Cytochrome P450 2C9 it was 14000 nM. In addition, the 50% effective dose (ED50) with Rattus norvegicus [9] was determined as 1.3 mg/kg. In series [10], this compound showed a half-life of 4.1 h. Moreover, the clearance in series [11] was determined as 22 mL/min/kg.

For the compound `COc1ccc(COc2ccc(Br)cc2C2=C(c3cccc(C(=O)O)c3)CCC2)cc1`, the half-inhibitory concentration (IC50) in [1] was 39.8 nM; in series [2], over 3160 nM.

For the compound `O=C(O)c1cccc(C2=C(c3ccccc3OCc3ccc(F)cc3F)CCC2)c1`, the values for the IC50 in series [1] and in series [2] were 25.1 nM and over 3160 nM, respectively.

`O=C(O)c1cccc(C2=C(c3cc(Br)ccc3OCc3ccc(Cl)c(Cl)c3)CCC2)c1`: the IC50 in [1] is 100 nM; in series [2], over 3160 nM.

For `O=C(O)c1cccc(C2=C(c3ccccc3OCc3ccccc3)CCC2)c1`, the half-maximal inhibitory concentration (IC50) in series [1] was 6.31 nM; in series [2], over 3160 nM.

In the case of `CS(=O)(=O)c1ccc(OCc2ccccc2)c(C2=C(c3cccc(C(=O)O)c3)CCC2)c1`, the concentration for half-maximal inhibition (IC50) in series [1] was 79.4 nM; in [2], over 3160 nM.

With `CS(=O)(=O)c1ccc(OCc2ccc(F)cc2F)c(C2=C(c3cccc(C(=O)O)c3)CCC2)c1`, the concentration for half-maximal inhibition (IC50) in series [1] is 15.8 nM; in [2], over 3160 nM.

Turning to `O=C(O)c1ccnc(C2=C(c3cc(Cl)ccc3OCc3ccccc3)CCC2)n1`, the log distribution coefficient (logD) in series [3] is 0.8. For the same compound, the midpoint of inhibition in [1], the IC50, lay at 158 nM.

As to `O=C(O)c1cccc(C2=C(c3ccccc3OCc3ccc(Cl)c(Cl)c3)CCC2)c1`, the IC50 is 398 nM in series [1] and over 3160 nM in [2].

Consider `CSc1ccc(OCc2ccccc2)c(C2=C(c3cccc(C(=O)O)c3)CCC2)c1`, for which the IC50 in series [1] was 63.1 nM; in series [2], over 3160 nM.

For the compound `O=C(O)c1cccc(C2=C(c3cc(Cl)ccc3OCc3ccc(F)cc3F)CCC2)n1`, in [3], the logD came out at 2.6. The same compound had a CLint scaled in [4] of 2.9 mL/min/g. The half-life was 2 h in series [12] and 2.2 h in [10]. Besides, the IC50 is 2.51 nM in [1] and 14000 nM against Cytochrome P450 2C9. The bioavailability amounted to 53% in series [13] and 54% in [15]. The ED50 with Rattus norvegicus [9] came to 1.3 mg/kg. The outcome in the series with Rattus norvegicus [14] was Active. Also, the clearance in series [11] is 7 mL/min/kg. Further, in series [16], the Kb is 0.794 nM.

As to `O=C(O)c1cccc(C2=C(c3cc(Br)ccc3OCc3ccc(Cl)cc3)CCC2)c1`, the Vd in [6] was determined as 0.4 L/kg. Also, the concentration for half-maximal inhibition (IC50) in series [1] is 12.6 nM; in series [2] it was over 3160 nM. The clearance in series [8] came to 33 mL/min/kg.

For the compound `N#Cc1ccc(OCc2ccccc2)c(C2=C(c3cccc(C(=O)O)c3)CCC2)c1`, the values for the 50% inhibitory concentration (IC50) in series [1] and in [2] were 100 nM and over 3160 nM, respectively.

Regarding `N#Cc1ccc(OCc2ccc(F)cc2F)c(C2=C(c3cccc(C(=O)O)c3)CCC2)c1`, the 50% inhibitory concentration (IC50) is 39.8 nM in series [1] and over 3160 nM in [2].

As for `O=C(O)c1cccc(C2=C(c3ccccc3OCc3ccc(Cl)cc3F)CCC2)c1`, the concentration for half-maximal inhibition (IC50) in series [1] was 50.1 nM; in series [2], over 3160 nM.

For `O=C(O)c1cccc(C2=C(c3cc(Br)ccc3OCc3ccc(F)cc3F)CCC2)c1`, the Vd in series [6] amounted to 0.6 L/kg. For the same compound, the IC50 in [1] is 5.01 nM; in [2], over 3160 nM. In addition, in series [7], the half-life is 0.2 h. For the same compound, in series [8], the clearance turned out to be 35 mL/min/kg.

Turning to `O=C(O)c1cnnc(C2=C(c3cc(Cl)ccc3OCc3ccc(F)cc3F)CCC2)c1`, in series [3], the logD was determined as 1.2. In series [4], this compound showed a CLint scaled of 14 mL/min/g. The IC50 in series [1] is 6.31 nM; against Cytochrome P450 2C9, 5400 nM.

`Cc1ncc(C2=C(c3cc(Cl)ccc3OCc3ccc(F)cc3)CCC2)cc1C(=O)O` gave a logD in series [3] of 2.7. Also, in series [4], the CLint scaled amounted to 3.8 mL/min/g. Also, the Activity with Rattus norvegicus [5] is reported as under 30%. In addition, the IC50 in [1] is 1.58 nM; against Cytochrome P450 2C9 it was 9000 nM.

As for `O=C(O)c1cc(C2=C(c3cc(Cl)ccc3OCc3ccccc3)CCC2)cnn1`, the midpoint of inhibition in series [1], the IC50, lay at 39.8 nM.

`O=C(O)c1ccnc(C2=C(c3cc(Br)ccc3OCc3ccc(F)cc3)CCC2)c1` came in with a logD in series [3] of 2.7. Further, in [4], the CLint scaled came out at 20 mL/min/g. Moreover, the IC50 in series [1] is 3.16 nM; against Cytochrome P450 2C9 it was 5000 nM.

With `CS(=O)(=O)c1ccc(OCc2ccc(F)cc2)c(C2=C(c3cccc(C(=O)O)c3)CCC2)c1`, the half-maximal inhibitory concentration (IC50) is 79.4 nM in series [1] and over 3160 nM in series [2].

`O=C(O)c1cccc(C2=C(c3cc(Br)ccc3OCc3ccccc3)CCC2)c1`: the Vd in series [6] amounted to 1 L/kg. Besides, the figures for the IC50 in series [1] and in [2] were 12.6 nM and over 3160 nM, respectively. In addition, in series [7], the half-life was 0.3 h. The same compound showed a clearance in series [8] of 52 mL/min/kg.
